Assay outcomes: PubChem BioAssay, several laboratories
Arrestin-AP2 inh: inhibitors of beta-arrestin/AP2 binding, primary screen, biochemical, GPCR trafficking, flow cytometry | beta-arrestin 1 C-terminal peptide binding to AP2 beta2-adaptin appendage (human) | FITC-arrestin peptide / GST-AP2 beads; AP2 beta2 appendage carries R879A mutation | inhibition, % at 10 µM | 0.31% of 340,000 active;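 active = inhibition above a set limit, near 3 SD of compounds lacking own fluorescence, cut at about 54% in these data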;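 note: plate controls were DMSO wells for no effect and 5 µM unlabelled arrestin peptide for full effect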
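Test system: GST-tagged AP2 beta2-adaptin appendage (R879A) on 4 µm glutathione beads; also added: fluorescein-tagged arrestin peptide at 50 nM final; timing: 12 min plus 1 h, RT; signal: flow cytometry, FL1 (488/535 nm); read-out: percent drop in bead-associated FITC signal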
NALP1 yeast inh: NALP1 inflammasome inhibitors in reconstituted yeast, colorimetric, S. cerevisiae, triplicate retest; S. cerevisiae NALP1/ASC/caspase-1 growth, X-gal OD620, 72 h; 0.61% of 280,000 active; AID 2071, 2009; inhibition, % at 10 µM; in the data active = inhibition mostly above about 24%, no sharp cut-off; inactive = mostly below about 32%
Pemphigus Ab inh: inhibitors of pemphigus antibody binding to DSG3, primary screen, biochemical, bead-based, flow cytometry, scFv-GFP; 0.48% of 310,000 active; Desmoglein-3 (Homo sapiens), P32926; AID 588358, 2011; binding (percent of control), % at 10 µM; DSG3-coupled beads, scFv-anti-DSG3-GFP binding; active compounds read low;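 active = binding more than 3 SD below its plate's average and above zero; inconclusive = below that plate limit but binding exactly zero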;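 note: hits lower antibody fragment binding to DSG3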
PolyA inhibitor: polyadenylation inhibitors in yeast reporter cells, primary screen, luminescence, S. cerevisiae; S. cerevisiae SKY197-pL101 polyadenylation reporter, beta-gal luminescence; efflux-impaired pdr1/pdr3 knockout yeast; score 100 = 6 SD above DMSO; activity score, % at 12 µM; 0.02% of 300,000 active;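 active = lowest replicate activity score at least 50, where 100 means six control SD above control mean; inconclusive = lowest score under 50 but half or more replicates reach 50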;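 note: yeast exposed to compound for 9 h at 30 °C; higher score means more reporter readthrough which indicates perturbed polyadenylation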
NLRP3 yeast inh: NALP3 inflammasome inhibitors in reconstituted yeast, primary screen, luminescence, uHTS. Yeast reconstituted NLRP3/ASC/caspase-1, beta-gal luminescence, 24 h. inhibition, % at 10 µM. 0.39% of 330,000 active. AID 2825, 2010;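 active = inhibition of 50% or more; inactive = inhibition below 50%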;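 note: plate controls were induced DMSO wells for no effect and uninduced yeast grown without galactose for full effect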
ALR H2O2 inh: inhibitors of human ALR sulfhydryl oxidase, primary screen, biochemical, H2O2 detection, HRP-luminol luminescence, single point; AID 485317, 2010; FAD-linked sulfhydryl oxidase ALR (Homo sapiens), P55789; 3.8% of 290,000 active; inhibition, % (no concentration beside the values); purified ALR, DTT oxidation;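 active = mean replicate inhibition above about 79%, with every replicate also reaching it, limit read from the data; inconclusive = only one of the two criteria met; inactive = mean below limit and not every replicate reaching it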
Target sequence (P55789 whole entry, looked up): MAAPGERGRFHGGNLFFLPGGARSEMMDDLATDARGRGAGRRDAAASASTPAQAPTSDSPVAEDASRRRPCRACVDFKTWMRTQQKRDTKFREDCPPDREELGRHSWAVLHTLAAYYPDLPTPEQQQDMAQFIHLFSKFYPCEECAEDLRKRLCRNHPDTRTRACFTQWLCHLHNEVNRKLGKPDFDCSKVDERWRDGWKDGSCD
The depositor's hits bear a star; ? = inconclusive; / = no result given. Hits are enriched below; roughly 4.6% of the tested compounds scored in any of these assays.

SMILES	Arrestin-AP2 inh	NALP1 yeast inh	Pemphigus Ab inh	PolyA inhibitor	NLRP3 yeast inh	ALR H2O2 inh
CC(C)(C)NC(=O)Cn1nnc(-c2ccccc2NC(=O)c2ccco2)n1	5.3	/	92.2	-1.5	15.1	2.6
CC(=O)Nc1ccc(SC(C)C(=O)NC(N)=O)cc1 (configuration not stated)	17.2	15.2	103.4	12.2	5.9	99.2*
Cc1[nH]c(=O)[nH]c(=O)c1S(=O)(=O)N1CCN(c2ccccc2F)CC1	3.8	22.8	101.0	7.3	-1.7	-10.1
CCOc1ccc(N(CC(=O)N2CCOCC2)S(=O)(=O)c2ccc(F)cc2)cc1	-5.0	-2.3	110.3	2.0	20.6	4.7
O=C(O)c1cccc(N/N=C/c2cccc3ccccc23)c1	28.3	24.8	110.2	-2.3	14.9	98.8*
CCC(CC(C)(C)O)C(=O)NNC(=S)Nc1ccccc1 (configuration not stated)	3.3	32.7*	85.0	-10.7	1.8	54.2
CCC1(C)OC(=O)NN(c2ccc(C)cc2)C1(C)O (configuration not stated)	6.2	34.7	133.1	0.9	2.8	95.2*
Cc1ccc(S(=O)(=O)N2C[C@H]3n4c(=O)ccc(=O)n4C[C@H](OC(=O)NCC4CCCCC4)[C@@]3(O)C2)cc1	/	/	111.0	/	/	/
COc1cc(C(=O)N[C@H](C(=O)NC(C)C23CC4CC(CC(C4)C2)C3)C(C)C)cc(OC)c1OC (some centres not stated)	23.1	40.7*	106.3	-7.7	-5.2	5.3
O=c1c(O)cccc2cc(O)c(O)c(O)c12	39.5	6.5	33.0*	0.1	7.4	99.9*
O=C(NCC(c1ccco1)N1CCc2ccccc21)c1ccccc1Cl (configuration not stated)	-16.6	/	117.0	12.1	25.0	98.4*
COc1cccc(C(=O)NNc2c3ccccc3nc3ccccc23)c1	3.8	25.4	101.7	0.7	27.1	0.4
COc1ccc(Nc2cccccc2=O)cc1	4.3	4.4	/	4.9	17.9	96.9*
COc1cc(C(=O)N2CCN(c3ccccn3)CC2)cc(OC)c1OC	13.1	15.9	113.8	4.7	12.3	/
O=C1CSC(c2ccccc2[N+](=O)[O-])N1c1cccc(F)c1 (configuration not stated)	5.3	-2.5	101.8	-12.2	14.0	98.8*
Cc1ccc(N2CC(O)=C(c3nc4ccccc4c(=O)[nH]3)C2=N)cc1C	3.8	-3.6	107.8	16.9	39.8	-16.2
CCN(CC)c1ccc(CN2CCCCCC2)cc1	8.6	17.3	106.2	4.0	20.4	97.6*
CCOC(=O)c1ccc2ncc(C(=O)OCC)c(Nc3ccc(N4CCOCC4)cc3)c2c1	20.7	23.4	112.3	4.0	15.4	6.4
CCN(CC)CCNC(=O)CCc1c(C)nc2c(c(C)nn2-c2ccc(C)c(C)c2)c1C	-8.7	22.1	94.5	19.6	20.0	0.0
Cc1cc(S(=O)(=O)Nc2ncnc3sccc23)ccc1F	/	/	100.6	/	/	/
CC1(c2ccc3ccccc3c2)CCC(=O)O1 (configuration not stated)	10.2	/	105.8	/	/	/
CC(C)c1nc2sc3c(c2c(=O)[nH]1)CC(C)(C)OC3	-14.3	15.0	?	23.0	18.5	-3.2
Cc1cc(C)n2cc(CSCc3ccco3)nc2n1	7.0	31.7	109.2	?	15.0	/
NCCS	19.5	47.0*	93.1	4.6	45.3	18.4
O=S(=O)(Cc1ccccc1)N1CCn2c(nc3ccccc32)C1	8.0	40.8*	98.3	36.0	5.2	/
SMILES	Arrestin-AP2 inh	NALP1 yeast inh	Pemphigus Ab inh	PolyA inhibitor	NLRP3 yeast inh	ALR H2O2 inh
O=S(=O)(c1cccc(-c2csc(-c3cccnc3)n2)c1)N1CCOCC1	47.3	/	102.5	17.0	20.9	99.2*
COc1ccccc1N=c1oc2c(OC)cccc2cc1C(=O)NCc1ccco1	8.5	0.2	103.5	-18.2	21.1	85.9*
COc1ccc(S(=O)(=O)N2CCN=C2SCc2cccnc2)cc1	0.1	7.8	107.0	6.6	2.8	98.7*
CCOc1cc([N+](=O)[O-])cc(/C=N/NC(=O)c2c(-c3ccccc3)noc2C)c1O	-17.2	3.9	114.2	-15.3	22.2	-1.6
Cc1ccc(C(=O)NCC(=O)Nc2ccncc2)s1	-10.6	9.3	109.1	-3.4	8.8	1.3
O=C(CSc1nnc(CNC(=O)c2c(F)cccc2F)o1)NCc1ccc(F)cc1	30.3	13.3	95.3	-3.9	2.2	-13.3
CCCC(=O)c1cc2c(cc1NC(=O)c1cccs1)OCCO2	25.4	26.7*	81.9	-5.9	-15.5	-1.3
Cc1ccc(S(=O)(=O)N2C[C@H]3N(C(=O)OC(C)C)N(C(=O)OC(C)C)C[C@H](OC(=O)Nc4cccs4)[C@@]3(O)C2)cc1	/	/	104.1	/	/	/
CCC(=O)N1CCc2cc(S(=O)(=O)NCCC(=O)N3CCN(c4ccccc4)CC3)ccc21	12.0	15.1	106.8	-3.0	12.0	6.2
CCCn1nc([N+](=O)[O-])c(C(C#N)c2nc3ccccc3s2)c(Cl)c1=O (configuration not stated)	30.0	-3.6	108.2	-19.6	-21.2	96.8*
COC(=O)C(Cc1csc2ccc(Cl)cc12)NC(=O)c1ccc(Cl)cc1 (configuration not stated)	-2.9	14.8	113.2	-6.8	15.9	-2.4
Cc1ccc(SC(CC(=O)c2ccc(C)cc2)C(=O)O)cc1 (configuration not stated)	-13.6	42.5	95.1	-8.2	-13.5	99.1*
COc1cccc2c(N/N=C/c3ccccc3)cc(C)nc12	38.0	7.3	99.7	-8.7	11.6	87.1*
C[n+]1c2n(c3ccccc31)N=C(c1ccc(Br)cc1)CS2	-12.8	36.1	100.1	1.7	5.5	98.7*
COc1ccccc1N(C)S(=O)(=O)c1ccc(C)c(C(=O)NCc2ccccn2)c1	-12.8	/	102.7	/	7.4	-1.0
Cc1ccc2c(c1)-c1c(cnn1CC(=O)O)CO2	-3.9	-9.1	97.9	-0.3	9.4	-1.4
S=C(NCCc1ccccn1)Nc1cccc(Cl)c1	-4.0	16.3	98.3	16.2	12.9	97.5*
COc1ccc(-c2nc(NC(=O)c3ccc(OCC(=O)N4CCOCC4)c(OC)c3)sc2C)cc1	2.1	/	91.6	8.4	-0.1	96.1*
Cc1ccc(C(C)C)c(OCc2ccc(C(=O)N/N=C/c3ccc(O)c(O)c3)cc2)c1	1.2	9.5	103.9	0.4	20.6	97.4*
O=C(c1ccco1)N1CCc2[nH]nc(-c3ccccc3)c2C1	-4.8	16.7	104.9	-16.8	11.1	-2.1
COc1cc(NC(=O)c2ccc(OC)c([N+](=O)[O-])c2)ccc1NC(=O)c1ccco1	17.7	/	106.1	-2.6	28.7	-11.1
CCCCc1c(C)c(C#N)c2nc3ccccc3n2c1NCCN(C)C	2.8	34.2*	103.9	-10.3	26.0	/
Cc1ccc(CN2CCN(/N=C/C(Br)=C\c3ccccc3)CC2)cc1	30.6	14.2	82.8*	-15.3	2.2	-1.8
